From ChEMBL document CHEMBL5236549, “Discovery of 2-Sulfinyl-Diazabicyclooctane Derivatives, Potential Oral β-Lactamase Inhibitors for Infections Caused by Serine β-Lactamase-Producing Enterobacterales” (J Med Chem, 2021)

How the values were obtained:
[1] = Inhibition of bacterial beta-lactamase CMY-2 using nitrocefin as substrate incubated for 20 mins; set-up: species or system Bacteria
How it was run: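 Nitrocefin hydrolysis read by absorbance. Enzyme titrated to give about 0.2 absorbance change over the no-enzyme control. Enzyme added to nitrocefin (final 50 μg/mL) plus inhibitor, no preincubation, read after 20 min at 35 °C. IC50 is 50% reduction of hydrolysis. N = 1.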

[2] = Stability in rat serum assessed as compound remaining at 5 micromol/L incubated for 30 mins by LC-MS/MS analysis; format: ADME, cell-free; details: dose 5 µmol/L, read-out: Stability
How it was run: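 Pooled rat serum incubated with 5 μmol/L compound for 30 min at 37 °C, in duplicate; aliquot mixed with methanol, centrifuged, supernatant analysed by LC/MS/MS for % remaining.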

[3] = Stability of the compound in phosphate buffer at pH 7.0 assessed as parent compound remaining at 40 degreeC measured after 16 hrs; format: physicochemical; details: read-out: Stability
How it was run: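 Compound held in pH 7.0 phosphate buffer at 40 °C for 16 h; amount remaining reported as %.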

Escherichia coli [4] = assay: Antibacterial activity against Escherichia coli ATCC SR09613 assessed as reduction in bacterial growth by measuring minimum […] concentration incubated for 16 to 24 hrs by CLSI based two-fold serial dilution method; format: functional; details: time 16-24 hrs
How it was run: (§1)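 MPC₁ by broth microdilution: twofold serial dilutions of inhibitor in cation-adjusted Mueller Hinton broth containing ceftibuten at 1 μg/mL. Inoculum about 5 × 10⁴ cfu/well final, set from OD625. Incubation at 35 °C for 16−20 h. […] N = 1.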

Klebsiella pneumoniae [5] = assay: Antibacterial activity against Klebsiella pneumoniae ATCC SR201218 assessed as reduction in bacterial growth by measuring minimum […] concentration incubated for 16 to 24 hrs by CLSI based two-fold serial dilution method; format: functional; details: time 16-24 hrs; how it was run: as §1
Enterobacter cloacae [6] = assay: Antibacterial activity against Enterobacter cloacae SR200030 assessed as inhibition of bacterial growth incubated for 16 to 24 hrs by CLSI based two-fold serial dilution method; format: functional; details: time 16-24 hrs
How it was run: (§2)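 CLSI broth microdilution in cation-adjusted Mueller Hinton broth, twofold serial dilutions, about 5 × 10⁴ cfu/well from OD625, 35 °C for 16−20 h. MIC is the lowest concentration with no visible growth.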

Klebsiella pneumoniae [7] = assay: Antibacterial activity against Klebsiella pneumoniae SR200263 assessed as inhibition of bacterial growth incubated for 16 to 24 hrs by CLSI based two-fold serial dilution method; format: functional; details: time 16-24 hrs; how it was run: as §2
Klebsiella pneumoniae [8] = assay: Antibacterial activity against Klebsiella pneumoniae SR200487 assessed as inhibition of bacterial growth incubated for 16 to 24 hrs by CLSI based two-fold serial dilution method; format: functional; details: time 16-24 hrs; how it was run: as §2
Enterobacter cloacae [9] = assay: Antibacterial activity against Enterobacter cloacae SR200030 assessed as reduction in bacterial growth by measuring minimum […] concentration incubated for 16 to 24 hrs by CLSI based two-fold serial dilution method; format: functional; details: time 16-24 hrs
How it was run: (§3)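 Inhibitor twofold serially diluted in cation-adjusted Mueller Hinton broth containing ceftibuten 1 μg/mL. About 5 × 10⁴ cfu/well, 35 °C for 16−20 h. […] N = 1.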

Klebsiella pneumoniae [10] = assay: Antibacterial activity against Klebsiella pneumoniae SR100758 assessed as reduction in bacterial growth by measuring minimum […] concentration incubated for 16 to 24 hrs by CLSI based two-fold serial dilution method; format: functional; details: time 16-24 hrs; how it was run: as §3
Klebsiella pneumoniae [11] = assay: Antibacterial activity against Klebsiella pneumoniae SR201325 assessed as reduction in bacterial growth by measuring minimum […] concentration incubated for 16 to 24 hrs by CLSI based two-fold serial dilution method; format: functional; details: time 16-24 hrs; how it was run: as §3
[12] = Half life in mouse at 10 mg/kg,iv by LC/MS/MS analysis; format: ADME, organism-based; details: in vivo
How it was run: (§4)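 After iv dosing, T1/2 taken as ln 2/kel, with kel from the slope of the log concentration–time profile. Plasma levels measured by LC/MS/MS with an external standard.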

[13] = Total clearance in mouse at 10 mg/kg,iv by LC/MS/MS analysis; format: ADME, organism-based; details: in vivo
How it was run: (§5)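 Intravenous dosing (mouse 10, rat 1, dog 5, monkey 5 mg/kg); plasma quantified by LC/MS/MS after methanol precipitation with external standard; AUC by linear trapezoidal approximation; CLtot = dose/AUC.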

[14] = Half life in rat at 1 mg/kg,iv by LC/MS/MS analysis; format: ADME, organism-based; details: in vivo; how it was run: as §4
[15] = Total clearance in dog at 5 mg/kg,iv by LC/MS/MS analysis; format: ADME, organism-based, Canis lupus familiaris; details: in vivo; how it was run: as §5
[16] = Half life in monkey at 5 mg/kg,iv by LC/MS/MS analysis; format: ADME, organism-based, Macaca mulatta; details: rhesus monkey, in vivo; how it was run: as §4
Escherichia coli [17] = assay: Antibacterial activity against Escherichia coli ATCC SR34100 assessed as inhibition of bacterial growth incubated for 16 to 20 hrs by CLSI based two-fold serial dilution method
Escherichia coli [18] = assay: Antibacterial activity against Escherichia coli ATCC SR09613 assessed as inhibition of bacterial growth incubated for 16 to 20 hrs by CLSI based two-fold serial dilution method
Enterobacter cloacae [19] = assay: Antibacterial activity against Enterobacter cloacae SR100108 assessed as inhibition of bacterial growth incubated for 16 to 20 hrs by CLSI based two-fold serial dilution method
Klebsiella pneumoniae [20] = assay: Antibacterial activity against Klebsiella pneumoniae SR09635 assessed as inhibition of bacterial growth incubated for 16 to 20 hrs by CLSI based two-fold serial dilution method
Klebsiella pneumoniae [21] = assay: Antibacterial activity against Klebsiella pneumoniae SR09603 assessed as inhibition of bacterial growth incubated for 16 to 20 hrs by CLSI based two-fold serial dilution method
Klebsiella pneumoniae [22] = assay: Antibacterial activity against Klebsiella pneumoniae SR201325 assessed as inhibition of bacterial growth incubated for 16 to 20 hrs by CLSI based two-fold serial dilution method
Enterobacter cloacae [23] = assay: Antibacterial activity against Enterobacter cloacae SR36276 assessed as reduction in bacterial growth by measuring minimum […] concentration incubated for 16 to 20 hrs by CLSI based two-fold serial dilution method; details: time 16-20 hrs
Klebsiella pneumoniae [24] = assay: Antibacterial activity against Klebsiella pneumoniae SR09635 assessed as reduction in bacterial growth by measuring minimum […] concentration incubated for 16 to 20 hrs by CLSI based two-fold serial dilution method; details: time 16-20 hrs
Klebsiella pneumoniae [25] = assay: Antibacterial activity against Klebsiella pneumoniae SR09603 assessed as reduction in bacterial growth by measuring minimum […] concentration incubated for 16 to 20 hrs by CLSI based two-fold serial dilution method; details: time 16-20 hrs
Klebsiella pneumoniae [26] = assay: Antibacterial activity against Klebsiella pneumoniae SR200263 assessed as reduction in bacterial growth by measuring minimum […] concentration incubated for 16 to 20 hrs by CLSI based two-fold serial dilution method; details: time 16-20 hrs
Klebsiella pneumoniae [27] = assay: Antibacterial activity against Klebsiella pneumoniae ATCC BAA1705 assessed as reduction in bacterial growth by measuring minimum potentiating concentration incubated for 16 to 20 hrs by CLSI based two-fold serial dilution method; details: time 16-20 hrs

## C[S@@+]([O-])[C@@H]1CC[C@@H]2CN1C(=O)N2O[C@H](F)C(=O)[O-].[Na+]
[1]
  IC50: 28 nM
[2]
  remaining at 0.5 h, 5 µM: 85%
[3]
  remaining at 16 h: 95%
Escherichia coli [4]
  MPC: 0.125 µg/mL
Klebsiella pneumoniae [5]
  MPC: 2 µg/mL
Enterobacter cloacae [6]
  MIC: > 32 µg/mL
Klebsiella pneumoniae [7]
  MIC: 32 µg/mL
Klebsiella pneumoniae [8]
  MIC: > 32 µg/mL
Enterobacter cloacae [9]
  MPC: 4 µg/mL
Klebsiella pneumoniae [10]
  MPC: 0.25 µg/mL
Klebsiella pneumoniae [11]
  MPC: 2 µg/mL
[12]
  half-life: 24 min
[13]
  clearance: 34.7 mL/min/kg
[14]
  half-life: 12 min
[15]
  clearance: 4.3 mL/min/kg
[16]
  half-life: 30 min
Escherichia coli [17]
  MIC: 32 µg/mL
Escherichia coli [18]
  MIC: 32 µg/mL
Enterobacter cloacae [19]
  MIC: > 32 µg/mL
Klebsiella pneumoniae [20]
  MIC: 32 µg/mL
Klebsiella pneumoniae [21]
  MIC: 32 µg/mL
Klebsiella pneumoniae [22]
  MIC: > 32 µg/mL
Enterobacter cloacae [23]
  MPC: 2 µg/mL
Klebsiella pneumoniae [24]
  MPC: 2 µg/mL
Klebsiella pneumoniae [25]
  MPC: 0.125 µg/mL
Klebsiella pneumoniae [26]
  MPC: 0.125 µg/mL
Klebsiella pneumoniae [27]
  MPC: 0.063 µg/mL
